The term EC50 denotes the midpoint of the concentration-response curve.

Data set [1] relates to Coxsackievirus B4. As to the kind of experiment: Antiviral activity against Coxsackievirus B4 infected in african green monkey Vero cells assessed as inhibition of virus-induced cytopathicity after 3 days. It is filed as functional, organism-based. The settings on record: Enterovirus B, 72 h. Summed up: (§1)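 Confluent cell monolayers infected with 100 CCID50 virus; after 2 h adsorption at 37 °C, virus removed and serial compound dilutions added (DMSO stocks 10 mg/ml). Incubated 37 °C for 3 days until complete CPE in untreated virus control. EC50 = concentration protecting 50% of infected cells from viral cytopathogenicity; ">" marks highest concentration tested.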

Data set [2] concerns Human alphaherpesvirus 1. As to the kind of experiment: Antiviral activity against thymidine kinase-deficient ACV-resistant HSV1 KOS infected in human HEL cells assessed as inhibition of virus-induced cytopathicity after 3 days. It is filed as functional, organism-based. The settings on record: Human alphaherpesvirus 1, KOS, 72 h. In general terms: Protection from cytopathic effect is a common read-out in antiviral testing.

Data set [3] is described as follows: Cytotoxicity against african green monkey Vero cells assessed as minimum cytotoxic concentration required to cause microscopically detectable alteration in normal cell morphology. The note with it: chlorocebus sabaeus. It is filed as cell-based. In short, it runs like this: (§2)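 Run in parallel with antiviral assays on uninfected cell cultures; test compounds from 10 mg/ml DMSO stocks in serial dilution. Value is minimum cytotoxic concentration (MCC) producing microscopically detectable alteration of normal cell morphology.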

Data set [4] concerns Human alphaherpesvirus 1. The experiment in a line: Antiviral activity against HSV1 KOS infected in human HEL cells assessed as inhibition of virus-induced cytopathicity after 3 days. It is filed as functional, organism-based. The note with it: Human alphaherpesvirus 1, KOS, 72 h.
Data set [5] in a line: Cytotoxicity against human HeLa cells assessed as minimum cytotoxic concentration required to cause microscopically detectable alteration in normal cell morphology. It is filed as cell-based. In short, it runs like this:
as §2

The subject of another data set is Punta Toro virus. As to the kind of experiment: Antiviral activity against Punta Toro virus infected in african green monkey Vero cells assessed as inhibition of virus-induced cytopathicity after 3 days. The note with it: 72 h. It counts as functional, organism-based. Summed up:
(§3)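 Confluent cell monolayers infected with 100 CCID50 virus; after 2 h adsorption at 37 °C, virus removed and serial compound dilutions added (DMSO stocks 10 mg/ml). Incubated 37 °C for 3 days until complete CPE in untreated virus control.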

The test system of data set [6] is Vesicular stomatitis virus. As to the kind of experiment: Antiviral activity against Vesicular stomatitis virus infected in human HEL cells assessed as inhibition of virus-induced cytopathicity after 3 days. It is filed as functional, organism-based. The note with it: 72 h.
Data set [7] concerns Vesicular stomatitis virus. As to the kind of experiment: Antiviral activity against Vesicular stomatitis virus infected in human HeLa cells assessed as inhibition of virus-induced cytopathicity after 3 days. It counts as functional, organism-based. The note with it: 72 h.
Data set [8] can be described thus: Cytotoxicity against HEL cells assessed as minimum cytotoxic concentration required to cause microscopically detectable alteration in normal cell morphology. The note with it: human. It counts as cell-based. Summed up:
as §2

In a further data set the test system is Vaccinia virus. As to the kind of experiment: Antiviral activity against Vaccinia virus infected in human HEL cells assessed as inhibition of virus-induced cytopathicity after 3 days. It counts as functional, organism-based. The settings on record: Orthopoxvirus vaccinia, 72 h.
The next data set has as its system Sindbis virus. As to the kind of experiment: Antiviral activity against Sindbis virus infected in african green monkey Vero cells assessed as inhibition of virus-induced cytopathicity after 3 days postinfection. It is filed as functional, organism-based. The settings on record: 72 h. In short, it runs like this:
as §1

Data set [9] deals with Coxsackievirus B4. As to the kind of experiment: Antiviral activity against Coxsackievirus B4 infected in human HeLa cells assessed as inhibition of virus-induced cytopathicity after 3 days. It is filed as functional, organism-based. The note with it: Enterovirus B, 72 h. In short, it runs like this:
as §3

Data set [10] has as its system Respiratory syncytial virus. The experiment in a line: Antiviral activity against RSV infected in human HeLa cells assessed as inhibition of virus-induced cytopathicity after 3 days. It counts as functional, organism-based. The note with it: 72 h. In short, it runs like this:
as §1

A further data set concerns Human respirovirus 3. The experiment in a line: Antiviral activity against Parainfluenza virus type 3 infected in african green monkey Vero cells assessed as inhibition of virus-induced cytopathicity after 3 days. The note with it: Human respirovirus 3, Vero, 72 h. It counts as functional, organism-based. In short, it runs like this:
as §1

For data set [11], the system named is Mammalian orthoreovirus 1. As to the kind of experiment: Antiviral activity against Reovirus 1 infected in african green monkey Vero cells assessed as inhibition of virus-induced cytopathicity after 3 days. It is filed as functional, organism-based. The settings on record: Mammalian orthoreovirus 1, Vero, 72 h. Summed up:
as §1

In the next data set the test system is Human alphaherpesvirus 2. As to the kind of experiment: Antiviral activity against HSV2 G infected in human HEL cells assessed as inhibition of virus-induced cytopathicity after 3 days. It is filed as functional, organism-based. The note with it: Human alphaherpesvirus 2, strain G, 72 h. Summed up: as §1

Structures are written as SMILES. Bounds are passed on as bounds.

For the compound `O=C1CSC(N2N=C(c3ccccc3)CC2c2ccc(OCc3ccccc3)cc2)=N1` (stereo not given), the EC50 (in the data set on Coxsackievirus B4 [1]; with Human alphaherpesvirus 1 [2]; with Human alphaherpesvirus 1 [4]; with Punta Toro virus; in data set [6]; in data set [7]) was above 20 µg/mL throughout. For the same compound, the EC50 (in the data set on Vaccinia virus; in the data set on Sindbis virus; in the data set with Coxsackievirus B4 [9]; in data set [10]; in the data set with Human respirovirus 3; in data set [11]) was above 20 µg/mL in each case. Also, the EC50 in the data set on Human alphaherpesvirus 2 was above 20 µg/mL. For the same compound, the MCC in [3], in data set [5] and in data set [8] was 100 µg/mL throughout.

As for `Cc1ccc(-c2csc(N3N=C(c4ccc(Br)cc4)CC3c3ccc(OCc4ccccc4)cc3)n2)cc1` (stereo not given), the EC50 in the data set with Coxsackievirus B4 [1] is above 20 µg/mL; with Human alphaherpesvirus 1 [2] it was above 20 µg/mL; with Human alphaherpesvirus 1 [4], above 20 µg/mL; in the data set with Punta Toro virus, above 20 µg/mL; in [6], above 20 µg/mL; in [7], above 100 µg/mL. Moreover, the EC50 with Vaccinia virus is above 20 µg/mL; in the data set on Sindbis virus it was above 20 µg/mL; with Coxsackievirus B4 [9], above 100 µg/mL; in data set [10], above 100 µg/mL; in the data set with Human respirovirus 3, above 20 µg/mL; in data set [11], above 20 µg/mL. Further, the EC50 in the data set on Human alphaherpesvirus 2 was above 20 µg/mL. Besides, the MCC is 100 µg/mL in data set [3], above 100 µg/mL in data set [5] and 100 µg/mL in [8].

For `O=C1CSC(N2N=C(c3ccc(Cl)cc3)CC2c2ccc(OCc3ccccc3)cc2)=N1` (stereo not given), the EC50 (with Coxsackievirus B4 [1]; in the data set on Human alphaherpesvirus 1 [2]; in the data set on Human alphaherpesvirus 1 [4]; in the data set with Punta Toro virus; in data set [6]; in data set [7]) was above 20 µg/mL in each case. For the same compound, the EC50 (with Vaccinia virus; with Sindbis virus; in the data set on Coxsackievirus B4 [9]; in [10]; in the data set with Human respirovirus 3; in data set [11]) was above 20 µg/mL throughout. Further, the EC50 in the data set with Human alphaherpesvirus 2 was above 20 µg/mL. The MCC in data set [3], in [5] and in data set [8] was 100 µg/mL throughout.

`NC(=S)N1N=C(c2ccc(Cl)cc2)CC1c1ccc(OCc2ccccc2)cc1` (stereo not given): the EC50 (in the data set on Coxsackievirus B4 [1]; in the data set on Human alphaherpesvirus 1 [2]; with Human alphaherpesvirus 1 [4]; in the data set with Punta Toro virus; in data set [6]; in data set [7]) was above 100 µg/mL each time. Further, the concentration giving a half-maximal response (EC50) (in the data set with Vaccinia virus; in the data set on Sindbis virus; in the data set with Coxsackievirus B4 [9]; in data set [10]; with Human respirovirus 3; in data set [11]) was above 100 µg/mL in each case. In the data set with Human alphaherpesvirus 2, the 50% effective concentration (EC50) was above 100 µg/mL. In addition, the MCC in [3], in [5] and in data set [8] was above 100 µg/mL each time.

Consider `Clc1ccc(-c2csc(N3N=C(c4ccccc4)CC3c3ccc(OCc4ccccc4)cc3)n2)cc1` (stereo not given), for which the EC50 (with Coxsackievirus B4 [1]; in the data set with Human alphaherpesvirus 1 [2]; in the data set on Human alphaherpesvirus 1 [4]; with Punta Toro virus; in data set [6]; in [7]) was above 20 µg/mL throughout. Also, the EC50 (with Vaccinia virus; in the data set on Sindbis virus; with Coxsackievirus B4 [9]; in data set [10]; in the data set with Human respirovirus 3; in data set [11]) was above 20 µg/mL in each case. Further, the EC50 in the data set with Human alphaherpesvirus 2 was above 20 µg/mL. Also, the MCC in data set [3], in [5] and in data set [8] was 100 µg/mL each time.

The values above are taken from ChEMBL document CHEMBL1153616, “Synthesis and antiviral activity of new pyrazole and thiazole derivatives” (Eur J Med Chem, 2009).
